# Rows were chosen to be rich in hits. Some 1.7% of all compounds tested hit in one or more screens of this group.
# Apaf-1 inh = inhibitors of human Apaf-1 apoptosome, primary screen, biochemical, DEVD-Rh110 fluorescence, uHTS. inhibition, % at 20 µM. AID 489030, 2010. 330,000 compounds, 0.71% hits. reconstituted apoptosome caspase-3 activity; active means inhibition of at least 40% at 20 µM;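 further: plate controls were DMSO wells for no effect and DEVD-CHO caspase inhibitor wells for full effect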
# Target sequence (O14727 whole entry, looked up): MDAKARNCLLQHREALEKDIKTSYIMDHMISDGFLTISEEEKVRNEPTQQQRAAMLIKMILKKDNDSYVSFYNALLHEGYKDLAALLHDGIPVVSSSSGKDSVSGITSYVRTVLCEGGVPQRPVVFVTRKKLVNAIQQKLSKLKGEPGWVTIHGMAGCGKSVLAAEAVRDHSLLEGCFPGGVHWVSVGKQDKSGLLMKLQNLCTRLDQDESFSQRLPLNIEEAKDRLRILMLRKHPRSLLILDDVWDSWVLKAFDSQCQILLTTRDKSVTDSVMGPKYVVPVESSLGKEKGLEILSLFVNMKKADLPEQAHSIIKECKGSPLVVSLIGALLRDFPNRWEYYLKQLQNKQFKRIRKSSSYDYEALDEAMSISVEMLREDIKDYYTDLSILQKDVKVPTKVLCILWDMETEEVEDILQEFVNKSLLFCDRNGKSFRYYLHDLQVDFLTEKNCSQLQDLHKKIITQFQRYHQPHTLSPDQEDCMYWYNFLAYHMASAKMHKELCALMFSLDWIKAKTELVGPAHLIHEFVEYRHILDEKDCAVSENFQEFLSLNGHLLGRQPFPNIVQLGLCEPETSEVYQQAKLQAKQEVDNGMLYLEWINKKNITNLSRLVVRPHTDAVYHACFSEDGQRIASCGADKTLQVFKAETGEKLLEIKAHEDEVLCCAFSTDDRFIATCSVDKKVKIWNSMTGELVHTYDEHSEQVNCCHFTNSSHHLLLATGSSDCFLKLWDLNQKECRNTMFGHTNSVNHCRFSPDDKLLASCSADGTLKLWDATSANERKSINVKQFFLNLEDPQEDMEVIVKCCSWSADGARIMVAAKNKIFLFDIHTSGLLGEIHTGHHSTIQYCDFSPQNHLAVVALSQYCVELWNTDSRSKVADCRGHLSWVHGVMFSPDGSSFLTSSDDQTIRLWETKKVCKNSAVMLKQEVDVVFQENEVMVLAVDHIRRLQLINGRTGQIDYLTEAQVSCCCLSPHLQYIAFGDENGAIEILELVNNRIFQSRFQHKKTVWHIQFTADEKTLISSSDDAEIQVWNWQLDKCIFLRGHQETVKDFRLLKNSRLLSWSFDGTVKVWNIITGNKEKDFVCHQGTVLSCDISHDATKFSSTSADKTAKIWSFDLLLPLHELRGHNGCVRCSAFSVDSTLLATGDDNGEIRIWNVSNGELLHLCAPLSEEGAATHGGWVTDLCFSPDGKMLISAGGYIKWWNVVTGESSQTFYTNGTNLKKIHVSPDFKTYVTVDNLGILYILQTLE
#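 System – cell-free apoptosome with Apaf-1, procaspase-3 and caspase-9 · Buffer or medium – pH 7.5 Hepes buffer with CHAPS, BSA, DTT · Also added – cytochrome c with DEVD-Rh110 · Times – 30 min compound preincubation, 50 min activation, room temperature · Technique – Rh110 fluorescence intensity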
# EBNA-1 inh = EBNA-1 DNA-binding inhibitors, primary screen, biochemical, fluorescence polarization; inhibition, % at 14.8 µM; 300,000 compounds, 0.34% hits; in the data active means inhibition above about 28%
# UBC13 inh = UBC13 polyubiquitin chain formation inhibitors, primary screen, biochemical, TR-FRET, uHTS; Ubiquitin-conjugating enzyme E2 N (Homo sapiens), P61088; inhibition, % at 20 µM; 330,000 compounds, 0.47% hits; AID 485273, 2010; in the data active means inhibition above about 45%, passing the limit was not always enough; inconclusive means no clear call, values can overlap the other calls
# ZTA DNA inh = blocks Epstein-Barr virus ZTA, an EBNA-1 counter-screen; P03206; ZTA-DNA binding, fluorescence polarization; inhibition, % at 11 µM; 320,000 compounds, 0.15% hits; AID 2234; in the data active means inhibition above about 33%
# PREPL inhibitor = PREPL enzyme inhibitors, primary screen, biochemical, fluorescence polarization; recombinant PREPL, fluorescence polarization activity-based probe; inhibition, % at 5.96 µM; AID 2751, 2010; Prolyl endopeptidase-like (Homo sapiens), Q4J6C6; 320,000 compounds, 0.68% hits; in the data active means inhibition above about 43%;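 further: 0% = enzyme with DMSO and 100% = wells lacking enzyme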
# Casp3 counter = CASP3 inhibitor validation, counterassay for project on UBE2N polyubiquitination blockers, biochemical, one dose; shares compounds with UBC13 inh; Recombinant caspase-3, Caspase-Glo 3/7 luminescence, 60 min; inhibition, % at 20 µM; 1,400 compounds, 4% hits; AID 488856, 2010;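 active means mean inhibition across replicates above about 26%, limit read from the data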;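 further: plate controls were DMSO with caspase-3 for no effect and DMSO wells lacking enzyme for full effect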
# UBC13 confirm = UBC13 polyubiquitination inhibitors, single-point retest, confirmation, biochemical, TR-FRET, single concentration; 1,400 compounds, 68% hits; shares compounds with UBC13 inh; inhibition, % at 10 µM; AID 488859, 2010; in the data active means inhibition above about 45%; inconclusive means no clear call, values can overlap the other calls
# Starred values were filed as active, the others as inactive; ? = inconclusive; / = not tested or not shown.
SMILES,Apaf-1 inh,EBNA-1 inh,UBC13 inh,ZTA DNA inh,PREPL inhibitor,Casp3 counter,UBC13 confirm
Cc1ccc2nc(N(CCCN(C)C)C(=O)c3ccc4c(c3)CCCC4)sc2c1,16.6,0.7,66.2*,14.7,-11.2,0.0,68.6*
CCN(C(=O)c1c(C)cc(=O)oc1C)c1ccc2c(c1)OCO2,5.9,11.8,-7.5,3.3,4.8,/,/
Cc1cccc[n+]1CC(=O)Nc1ccc([N+](=O)[O-])cc1Cl,-1.2,2.4,2.6,-2.7,8.2,/,/
COC(=O)[C@@H](N)Cc1ccc(O)c(O)c1,9.6,1.5,9.2,2.9,-3.5,/,/
O=C1Nc2ccc(Br)cc2C1=Nc1ccc(-c2nnc3n2CCCCC3)cc1,-0.5,10.0,-29.6,-7.8,7.9,/,/
COc1ccc(C2CC(=O)c3cnc(N4CCc5ccccc54)nc3C2)cc1OC (stereo not given),6.1,-13.8,59.5*,-10.9,4.7,2.5,?
Cc1cccc(CN2C(=O)c3ccccc3Sc3ccc(C(=O)NCCCN4CCOCC4)cc32)c1,20.1,1.5,13.2,-11.3,-3.4,/,/
O=C(CCC1CCCCC1)NCCN1C2=NC[C@H](Cc3ccccc3)N2C[C@H]1Cc1ccc(O)cc1,12.5,-2.2,64.6*,1.0,-18.3,2.3,60.5*
COC(=O)c1ccccc1-c1ccc(/C=N/NC(N)=O)o1,-11.9,10.2,4.2,-1.8,-0.5,/,/
NNC(=O)c1ccc(CN2C(=O)c3cccc4cccc2c34)cc1,17.7,4.5,95.5*,8.4,-4.6,2.4,107.9*
Cc1cccc(/C=C2/Sc3ccc(C(=O)NCCN4CCCC4)cc3NC2=O)c1,33.2,-4.5,59.5*,30.7,17.9,2.9,94.0*
CC(C)CC(NC(=O)C1CCC(C)CC1)C(=O)Nc1ccccc1F (stereo not given),11.5,-0.6,6.6,9.5,-0.5,/,/
CCCCc1ccc(NC(=O)N[C@H](C(=O)O)C(C)CC)cc1 (stereo not given in full),-9.0,1.1,1.5,1.9,-0.9,/,/
COc1ccc(-c2cc(-c3cccs3)nc(OC)c2C#N)cc1OC,-1.5,11.0,49.8*,20.8,1.6,-2.3,44.5
CC(=O)c1ccc(NC(=O)CSc2ccc(-c3ccc4c(c3)OCO4)nn2)cc1,-18.1,5.3,4.8,9.3,-5.8,/,/
CC1CC(C)(C)N(C(=O)CSc2ccc(-c3ccc(F)cc3)nn2)c2ccccc21 (stereo not given),27.2,-2.8,-4.0,-2.2,-0.9,/,/
CSc1nccc(Nc2ccccc2)c1C#N,-7.7,-0.8,47.2*,-0.1,-13.3,-1.0,?
NCCCn1c(C(=O)c2cc(Cl)c(N)c(Cl)c2)c2ccc(C(F)(F)F)cc2[n+]1[O-],10.2,-6.6,103.2*,-0.5,20.8,0.9,111.3*
CN(C)CCOc1ccc(-c2c(-c3ccccc3)sc3ccccc23)cc1,77.5*,/,82.3*,/,5.0,-1.8,90.4*
CC(C)(c1ccccc1)c1ccc(OCC(O)CNC2CCN(Cc3ccccc3)CC2)cc1 (stereo not given),27.5,6.7,63.1*,-5.6,6.2,-0.6,70.0*
COc1ccc(C[C@H]2CN3C(=NC[C@@H]3C)N2CCNC(=O)CCC2CCCCC2)cc1,6.6,16.0,17.2,-3.9,21.9,/,/
COc1cc(/C=C2/SC(=Nc3ccc(O)cc3)NC2=O)cc(OC)c1O,2.6,1.8,48.0*,14.4,-23.1,-2.9,46.7*
O=c1oc(-c2cccs2)nc2sc3c(c12)CCC3,-10.8,8.3,0.9,0.0,11.4,/,/
C=CCn1c(SCC(=O)NCc2ccccc2)nnc1C1CCCCC1,-0.1,0.6,9.2,1.4,-2.0,/,/
Cc1nc(N)sc1C(=O)N/N=C/c1ccco1,-10.0,-5.9,72.3*,3.0,-1.4,24.6,62.7*
SMILES,Apaf-1 inh,EBNA-1 inh,UBC13 inh,ZTA DNA inh,PREPL inhibitor,Casp3 counter,UBC13 confirm
Nc1nonc1-n1nnc(C(=O)N/N=C/c2ccccc2Br)c1CN1CCCC1,4.7,7.0,63.3*,-1.7,13.9,-3.9,2.0
NC(=S)Nc1nc2ccccc2[nH]c1=O,-8.6,9.1,59.8*,0.8,11.0,-5.4,63.6*
COc1cc(/C=C(\C#N)c2ccccn2)ccc1OCC(=O)Nc1cccc(C(F)(F)F)c1,1.2,-3.4,11.6,1.5,-7.8,/,/
NC(=O)NC(CC(=O)NNC(=O)c1ccccn1)c1ccccc1Cl (stereo not given),-6.7,/,79.5*,-1.2,3.6,7.5,82.4*
CCc1ccc2nc(N(CCCN(C)C)C(=O)c3ccc(S(=O)(=O)N4CCc5ccccc5C4)cc3)sc2c1,18.8,11.2,87.4*,28.5,-8.1,-0.9,113.6*
Nc1c(C(=O)N/N=C/c2ccc(Cl)cc2)cnn1-c1ccccc1,1.3,3.1,2.6,-10.1,3.8,/,/
O=C1/C(=C/C=C/c2ccco2)SC(=S)N1NS(=O)(=O)c1ccccc1,26.6,43.6*,51.3*,69.7*,12.6,3.3,1.9
Cc1ccc(NC(=O)CS(=O)CC(=O)NCCCc2ccccc2)cc1Cl (stereo not given),-8.0,1.6,64.9*,11.6,-10.9,2.7,73.3*
Cc1cccc(N(C(=O)c2snc(C(N)=O)c2N)C(C(=O)NC2CCCC2)c2ccc(C)o2)c1 (stereo not given),13.6,-12.9,54.6*,-11.6,10.9,1.0,39.2
CC(=O)NC1=NN(C(C)=O)C(c2ccccn2)S1 (stereo not given),-14.9,13.4,5.3,9.6,-3.6,/,/
COc1ccc(S(=O)(=O)Nc2c(C)n(C)n(-c3ccccc3)c2=O)c(Cl)c1Cl,-2.1,-9.3,-1.3,-12.1,-4.8,/,/
CC(/C=N/NC(=O)c1sc(N)nc1C)=C\c1ccccc1,-12.6,23.3,85.2*,14.4,16.4,42.7*,96.1*
Cc1ccc2[nH]c(=O)c(NC(N)=S)nc2c1,-2.8,-13.3,71.0*,-13.1,16.6,-1.9,84.8*
Cc1ccc(-c2csc(N3CCN(CCCn4c(C(F)(F)F)nc5ccccc54)CC3)n2)cc1,18.7,9.4,1.2,-7.5,15.6,/,/
Cc1cc(=O)oc(C)c1C(=O)OCC(=O)c1ccc(Br)cc1,2.4,-4.0,-9.6,31.3,-2.3,/,/
O=C(CSc1nc2ccccc2c(=O)[nH]1)Nc1ccc([N+](=O)[O-])cc1,-5.2,/,8.4,/,3.1,/,/
